Data as given in ChEMBL document CHEMBL2040831, “Discovery of ((S)-5-(methoxymethyl)-7-(1-methyl-1H-indol-2-yl)-2-(trifluoromethyl)-4,7-dihydropyrazolo[1,5-a]pyrimidin-6-yl)((S)-2-(3-methylisoxazol-5-yl)pyrrolidin-1-yl)methanone as a potent and selective I(Kur) inhibitor” (J Med Chem, 2012).
The source made the active and inactive calls. The calls are words filed in the database; no cut-off is given here.

Columns and labels:
[1] = system: Liver microsomes; assay: Metabolic stability in human liver microsomes; assay type: ADME, Microsome
[2] = molecular target: hERG (KCNH2) (Homo sapiens, UniProt Q12809); assay: Inhibition of human ERG expressed in HEK293 cells at 10 uM by patch clamp assay; assay type: cell-based; settings: HEK293 cells expressing human ERG
[3] = system: Liver microsomes; assay: Metabolic stability in rat liver microsomes; assay type: ADME, Microsome
[4] = Drug degradation assessed as GSH adduct formation by fluorescence detection assay; assay type: physicochemical
Outline: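 Test article at 100 μM incubated 30 min at 37 °C with 2 mg/mL human liver microsomes in 0.1 M potassium phosphate buffer containing 2 mM NADPH and 2 mM dansyl glutathione. Quenched with 2 volumes of 5 mM dithiothreitol in methanol, vortexed and centrifuged. Supernatant analysed by HPLC with fluorescence detection (Ex 340 nm, Em 525 nm) to quantify GSH adducts.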

[5] = molecular target: T1, Potassium voltage-gated channel subfamily A member 5 (Homo sapiens, UniProt P22460); assay: Inhibition of human KV1.5 ion channel expressed in mouse L929 cells by whole cell patch clamp assay; assay type: cell-based
[6] = molecular target: T1, Potassium voltage-gated channel subfamily A member 5; assay: Inhibition of human KV1.5 ion channel expressed in mouse L929 cells at 0.3 uM by whole cell patch clamp assay; assay type: cell-based
[7] = Volume of distribution at steady state in rabbit at 5.6 umol/kg, iv; assay type: ADME, organism-based, Oryctolagus cuniculus; settings: in vivo, read-out: Vdss
[8] = Inhibition of INa ion channel at 10 uM
[9] = system: Oryctolagus cuniculus; assay: Proarrythmic activity in methoxamine-sensitized rabbit assessed as increase in ventricular effective refractory period at 0.3 to 10 mg/kg, iv relative to control; assay type: organism-based, Cardiac ventricle; design: dose 0.3-10 mg/kg, route intravenous; settings: in vivo
[10] = Inhibition of INa ion channel
[11] = Inhibition of ICAL ion channel at 10 uM
[12] = system: Plasma; assay: Plasma concentration in methoxamine-sensitised rabbit AERP model at 1 mg/kg, iv; assay type: ADME, organism-based, Oryctolagus cuniculus; design: dose 1 mg/kg, route intravenous; settings: in vivo
[13] = Half life in dog at 5.6 umol/kg, iv and 5.2 umol/kg, po; assay type: ADME, organism-based, Canis lupus familiaris; settings: in vivo
[14] = Half life in rat at 12 umol/kg, iv and 25.5 umol/kg, po; assay type: ADME, organism-based; settings: in vivo
[15] = Half life in rabbit at 5.6 umol/kg, iv; assay type: ADME, organism-based, Oryctolagus cuniculus; settings: in vivo
[16] = system: Plasma; assay: Plasma concentration in methoxamine-sensitised rabbit AERP model at 3 mg/kg, iv; assay type: ADME, organism-based, Oryctolagus cuniculus; design: dose 3 mg/kg, route intravenous; settings: in vivo
[17] = Clearance in rabbit at 5.6 umol/kg, iv; assay type: ADME, organism-based, Oryctolagus cuniculus; settings: in vivo
[18] = molecular target: T2, A-type voltage-gated potassium channel KCND3 (Homo sapiens, UniProt Q9UK17); assay: Inhibition of KV4.3 ion channel
T2 sequence (Q9UK17 whole entry): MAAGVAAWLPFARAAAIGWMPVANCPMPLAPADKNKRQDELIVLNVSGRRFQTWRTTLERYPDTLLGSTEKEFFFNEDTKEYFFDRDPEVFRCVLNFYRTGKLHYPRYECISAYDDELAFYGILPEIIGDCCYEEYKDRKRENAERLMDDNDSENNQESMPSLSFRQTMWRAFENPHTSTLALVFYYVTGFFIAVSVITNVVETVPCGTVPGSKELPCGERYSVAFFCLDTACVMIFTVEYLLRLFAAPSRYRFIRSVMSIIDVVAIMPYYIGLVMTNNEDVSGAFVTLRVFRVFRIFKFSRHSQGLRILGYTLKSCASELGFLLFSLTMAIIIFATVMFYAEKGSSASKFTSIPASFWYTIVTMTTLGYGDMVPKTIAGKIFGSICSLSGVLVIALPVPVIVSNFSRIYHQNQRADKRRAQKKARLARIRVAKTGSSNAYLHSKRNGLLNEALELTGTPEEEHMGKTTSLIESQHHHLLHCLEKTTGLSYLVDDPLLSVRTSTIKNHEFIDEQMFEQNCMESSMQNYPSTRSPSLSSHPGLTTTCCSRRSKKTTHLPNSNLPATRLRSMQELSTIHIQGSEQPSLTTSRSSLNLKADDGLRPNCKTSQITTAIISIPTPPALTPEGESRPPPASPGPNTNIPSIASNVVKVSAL

[19] = Volume of distribution at steady state in dog at 5.6 umol/kg, iv and 5.2 umol/kg, po; assay type: ADME, organism-based, Canis lupus familiaris; settings: in vivo, read-out: Vdss
[20] = Oral bioavailability in dog at 5.2 umol/kg; assay type: ADME, organism-based, Canis lupus familiaris; settings: in vivo
[21] = system: Plasma; assay: Plasma concentration in methoxamine-sensitised rabbit AERP model at 10 mg/kg, iv; assay type: ADME, organism-based, Oryctolagus cuniculus; design: dose 10 mg/kg, route intravenous; settings: in vivo
[22] = Inhibition of ICAL ion channel
[23] = molecular target: Voltage-gated inwardly rectifying potassium channel KCNH2 (Homo sapiens, UniProt Q12809); assay: Inhibition of human ERG expressed in HEK293 cells by patch clamp assay; assay type: cell-based
[24] = Volume of distribution at steady state in rat at 12 umol/kg, iv and 25.5 umol/kg, po; assay type: ADME, organism-based; settings: in vivo, read-out: Vdss
[25] = system: Plasma; assay: Plasma concentration in methoxamine-sensitised rabbit AERP model at 0.3 mg/kg, iv; assay type: ADME, organism-based, Oryctolagus cuniculus; design: dose 0.3 mg/kg, route intravenous; settings: in vivo
[26] = Oral bioavailability in rat at 25.5 umol/kg; assay type: ADME, organism-based; settings: in vivo
[27] = Clearance in rat at 12 umol/kg, iv and 25.5 umol/kg, po; assay type: ADME, organism-based; settings: in vivo
[28] = Clearance in dog at 5.6 umol/kg, iv and 5.2 umol/kg, po; assay type: ADME, organism-based, Canis lupus familiaris; settings: in vivo
[29] = system: Oryctolagus cuniculus; assay: Antiatrial fibrillation activity in methoxamine-sensitised rabbit assessed as increase in atrial effective refractory period at 0.3 to 10 mg/kg, iv relative to control; assay type: functional, organism-based; settings: Cardiac atrium
[30] = system: Oryctolagus cuniculus; assay: Antiatrial fibrillation activity in methoxamine-sensitised rabbit assessed as increase in atrial effective refractory period at 1 mg/kg, iv relative to control; assay type: functional, Cardiac atrium
[31] = Oral bioavailability in rat at 26 umol/kg; assay type: ADME, organism-based; settings: in vivo
[32] = Volume of distribution at steady state in rat at 12 umol/kg, iv and 26 umol/kg, po; assay type: ADME, organism-based; settings: in vivo, read-out: Vdss
[33] = Clearance in rat at 12 umol/kg, iv and 26 umol/kg, po; assay type: ADME, organism-based; settings: in vivo
[34] = Half life in rat at 12 umol/kg, iv and 26 umol/kg, po; assay type: ADME, organism-based; settings: in vivo

T1 sequence (P22460 whole entry): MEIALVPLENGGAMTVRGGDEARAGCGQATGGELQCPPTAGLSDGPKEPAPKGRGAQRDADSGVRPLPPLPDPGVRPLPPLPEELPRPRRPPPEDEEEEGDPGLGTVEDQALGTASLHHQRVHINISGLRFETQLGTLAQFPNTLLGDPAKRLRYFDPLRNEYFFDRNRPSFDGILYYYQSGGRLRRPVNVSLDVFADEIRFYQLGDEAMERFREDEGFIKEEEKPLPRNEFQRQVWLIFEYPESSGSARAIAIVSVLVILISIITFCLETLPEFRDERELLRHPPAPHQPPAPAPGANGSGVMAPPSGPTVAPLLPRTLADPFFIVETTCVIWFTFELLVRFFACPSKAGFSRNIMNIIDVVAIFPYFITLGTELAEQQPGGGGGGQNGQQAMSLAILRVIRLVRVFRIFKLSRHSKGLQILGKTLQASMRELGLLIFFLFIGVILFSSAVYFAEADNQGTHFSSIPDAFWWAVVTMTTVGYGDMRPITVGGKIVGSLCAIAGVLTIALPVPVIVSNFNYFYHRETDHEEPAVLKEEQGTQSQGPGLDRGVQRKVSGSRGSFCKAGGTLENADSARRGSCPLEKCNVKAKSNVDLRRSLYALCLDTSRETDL
hERG (KCNH2), sequence (Q12809 whole entry): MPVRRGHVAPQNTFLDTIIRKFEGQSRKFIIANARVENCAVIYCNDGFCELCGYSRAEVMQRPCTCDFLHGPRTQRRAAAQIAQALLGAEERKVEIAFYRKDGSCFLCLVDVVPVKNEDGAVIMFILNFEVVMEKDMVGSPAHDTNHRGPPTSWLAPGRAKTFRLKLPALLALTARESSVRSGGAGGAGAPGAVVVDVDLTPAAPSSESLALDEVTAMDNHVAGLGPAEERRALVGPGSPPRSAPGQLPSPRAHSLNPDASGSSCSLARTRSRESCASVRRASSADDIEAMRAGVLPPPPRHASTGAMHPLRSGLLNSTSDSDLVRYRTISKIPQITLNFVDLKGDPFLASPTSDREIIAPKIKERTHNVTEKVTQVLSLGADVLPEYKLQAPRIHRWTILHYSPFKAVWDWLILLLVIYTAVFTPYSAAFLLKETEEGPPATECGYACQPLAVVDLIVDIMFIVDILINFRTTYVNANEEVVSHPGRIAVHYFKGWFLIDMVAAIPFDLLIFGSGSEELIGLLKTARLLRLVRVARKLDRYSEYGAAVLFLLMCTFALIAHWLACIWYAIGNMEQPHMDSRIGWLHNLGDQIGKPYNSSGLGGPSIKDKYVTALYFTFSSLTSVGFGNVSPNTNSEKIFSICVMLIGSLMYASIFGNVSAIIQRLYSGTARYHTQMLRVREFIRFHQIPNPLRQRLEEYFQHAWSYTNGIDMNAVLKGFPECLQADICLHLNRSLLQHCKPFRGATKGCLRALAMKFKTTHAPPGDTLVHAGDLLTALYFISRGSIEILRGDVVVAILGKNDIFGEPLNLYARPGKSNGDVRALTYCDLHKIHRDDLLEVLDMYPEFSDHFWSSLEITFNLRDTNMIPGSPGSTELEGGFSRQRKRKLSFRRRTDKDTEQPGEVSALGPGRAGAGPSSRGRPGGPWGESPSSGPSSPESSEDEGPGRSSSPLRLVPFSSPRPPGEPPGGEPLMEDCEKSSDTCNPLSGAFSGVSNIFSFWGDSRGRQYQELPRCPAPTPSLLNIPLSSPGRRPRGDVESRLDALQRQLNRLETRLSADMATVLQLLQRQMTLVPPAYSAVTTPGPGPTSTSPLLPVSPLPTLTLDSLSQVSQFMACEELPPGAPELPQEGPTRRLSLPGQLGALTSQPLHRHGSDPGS
Voltage-gated inwardly rectifying potassium channel KCNH2, sequence (Q12809 whole entry): as above

Compound: CC1=C(C(=O)N2CCC[C@H]2c2cc(C)no2)[C@@H](c2ccc(Cl)c(Cl)c2)n2nc(C)cc2N1
- Stability [1]: Unstable
- inhibition at 10 µM [2]: 13%
- Stability [3]: Unstable
- GSH adduct formation [4]: < 1%
- IC50 [5]: 165 nM

Compound: CC1=C(C(=O)N2CCN(c3ccc(F)cc3)CC2)C(c2ccc(Cl)c(Cl)c2)n2nc(C)cc2N1 (racemic)
- Stability [1]: Unstable
- inhibition at 10 µM [2]: 60%
- Stability [3]: Unstable
- GSH adduct formation [4]: < 1%
- IC50 [5]: 124 nM

Compound: COCC1=C(C(=O)N2CCC[C@H]2c2cc(C)no2)[C@@H](c2ccc(Cl)c(Cl)c2)n2nccc2N1
- inhibition at 10 µM [2]: 14%
- IC50 [5]: 70 nM

Compound: CC1=C(C(=O)N2CCC[C@H]2c2ccc(F)cc2)[C@@H](c2ccc(Cl)c(Cl)c2)n2ncc(C)c2N1
- inhibition [6]: 45%
- GSH adduct formation [4]: < 1%

Compound: CC1=C(C(=O)N2CCC[C@H]2c2cc(C)no2)[C@@H](c2nc3ccccc3s2)n2nc(C(F)(F)F)cc2N1
- IC50 [5]: 281 nM

Compound: CC1=C(C(=O)N2CCN(c3ccccc3)CC2)C(c2ccc(Cl)c(Cl)c2)n2nc(C)cc2N1 (racemic)
- inhibition at 10 µM [2]: 29%
- IC50 [5]: 149 nM

Compound: CC1=C(C(=O)N2CCC[C@H]2c2cc(C)no2)[C@@H](c2nc3ccccc3n2C)n2nc(C(F)(F)F)cc2N1
- inhibition [6]: 36%

Compound: CC1=C(C(=O)N2CCC[C@H]2c2cc(C)no2)[C@@H](c2ccc(Cl)c(Cl)c2)n2nccc2N1
- inhibition at 10 µM [2]: 41%
- GSH adduct formation [4]: 21%
- IC50 [5]: 83 nM

Compound: CC1=C(C(=O)N2CCN(c3ccc(F)cc3)CC2)C(c2ccc(Cl)c(Cl)c2)n2ncc(Cl)c2N1 (racemic)
- inhibition [6]: 24%
- GSH adduct formation [4]: 4%

Compound: CC1=C(C(=O)N2CCN(c3ccc(F)cc3)CC2)C(c2ccc(Cl)c(Cl)c2)n2nc(C(F)(F)F)cc2N1 (racemic)
- IC50 [5]: 419 nM

Compound: CC1=C(C(=O)N2CCN(c3ccc(F)cc3)CC2)[C@@H](c2ccc(Cl)c(Cl)c2)n2nccc2N1
- inhibition at 10 µM [2]: 42%

Compound: COCC1=C(C(=O)N2CCC[C@H]2c2cc(C)no2)[C@@H](c2cc3ccccc3n2C)n2nc(C(F)(F)F)cc2N1
- Vd [7]: 5 L/kg
- inhibition [8]: 10%
- Activity [9]: Non-toxic
- IC50 [10]: > 10000 nM
- inhibition [11]: 37%
- concentration [12]: 700 nM
- half-life [13]: 1.8 h
- half-life [14]: 2.5 h
- half-life [15]: 2 h
- inhibition at 10 µM [2]: 14%
- concentration [16]: 2100 nM
- clearance [17]: 47 mL/min/kg
- IC50 [18]: 5800 nM
- Vd [19]: 3.7 L/kg
- bioavailability [20]: 31%
- concentration [21]: 13400 nM
- IC50 [22]: > 10000 nM
- IC50 [23]: > 10000 nM
- IC50 [5]: 150 nM
- Vd [24]: 1.9 L/kg
- concentration [25]: 300 nM
- bioavailability [26]: 61%
- clearance [27]: 12 mL/min/kg
- clearance [28]: 29 mL/min/kg

Compound: CC1=C(C(=O)N2CCC[C@H]2c2cc(C)no2)[C@@H](c2cc3ccccc3n2C)n2nc(C(F)(F)F)cc2N1
- inhibition at 10 µM [2]: 19%
- IC50 [5]: 72 nM

Compound: CC1=C(C(=O)N2CCC[C@H]2c2ccc(F)cc2)[C@@H](c2ccc(Cl)c(Cl)c2)n2nccc2N1 [BMS-394136]
- inhibition at 10 µM [2]: 30%
- GSH adduct formation [4]: 33%

Compound: CC1=C(C(=O)N2CCN(c3ccc(F)cc3)CC2)C(c2ccc(Cl)c(Cl)c2)n2nc(Cl)cc2N1 (racemic)
- IC50 [5]: 209 nM

Compound: CC1=C(C(=O)N2CCC[C@H]2c2ccc(F)cc2)[C@@H](c2ccc(Cl)c(Cl)c2)n2nc(C(F)(F)F)cc2N1
- inhibition [6]: 37%

Compound: CC1=C(C(=O)N2CCC[C@H]2c2cc(C)no2)[C@@H](c2ccc(Cl)c(Cl)c2)n2nc(C3CC3)cc2N1
- IC50 [5]: 227 nM

Compound: CC1=C(C(=O)N2CCC[C@H]2c2ccc(F)cc2)[C@@H](c2ccc(Cl)c(Cl)c2)n2nc(C)cc2N1
- Stability [1]: Unstable
- inhibition at 10 µM [2]: 10%
- Stability [3]: Unstable
- GSH adduct formation [4]: 5%
- IC50 [5]: 100 nM

Compound: CC1=C(C(=O)N2CCC[C@H]2c2cc(C)no2)[C@@H](c2ccc(Cl)c(Cl)c2)n2nc(C(F)(F)F)cc2N1
- Activity [29]: Active
- Activity [30]: 20%
- Activity [9]: Non-toxic
- bioavailability [31]: 68%
- Vd [32]: 3 L/kg
- clearance [33]: 27 mL/min/kg
- concentration [12]: 1700 nM
- half-life [13]: 1.8 h
- half-life [34]: 1 h
- Stability [1]: Stable
- inhibition at 10 µM [2]: 47%
- concentration [16]: 6700 nM
- Vd [19]: 1.7 L/kg
- Stability [3]: Stable
- GSH adduct formation [4]: < 1%
- bioavailability [20]: 53%
- concentration [21]: 17300 nM
- IC50 [5]: 101 nM
- concentration [25]: 700 nM
- clearance [28]: 11 mL/min/kg
